In ChEMBL document CHEMBL4033790, “Design and Synthesis of Novel Deuterated Ligands Functionally Selective for the γ-Aminobutyric Acid Type A Receptor (GABAAR) α6 Subtype with Improved Metabolic Stability and Enhanced Bioavailability” (J Med Chem, 2018):
Values after ≈ are worked out from the molar mass of the structure shown. Active and inactive are the calls of the source. No cut-off for these calls is given here.

Key:
Liver [1] = experiment: Half life in mouse liver microsomes at 10 uM by LC-MS/MS analysis; assay type: ADME, microsome
In short: (§1)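 Compound at 10 μM final was preincubated 5 min at 37 °C with NADPH regenerating system in phosphate buffer, pH 7.4. Human or mouse liver microsomes (0.5 mg/mL protein) were added to start the reaction. Samples were taken at 0 (no microsomes) and 10–60 min and measured by LC-MS/MS against an internal standard. Half-life = 0.693/k, with k the slope of ln peak-area ratio versus time. Three experiments, each in duplicate.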

[2] = Metabolic stability in mouse liver microsomes assessed as parent compound remaining at 10 uM after 60 mins by LC-MS analysis; assay type: ADME, microsome; settings: read-out: Stability
In short: (§2)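 The 60 min samples of the microsomal incubation (10 μM compound, human or mouse liver microsomes at 0.5 mg/mL, NADPH regenerating system, 37 °C) were analysed by LC-MS. Detection used SIM mode with dual ESI/APCI ionization, calibrated to the retention times and masses of the parent and its O-demethylated metabolites. Peak intensities were measured.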

Liver [3] = experiment: Half life in human liver microsomes at 10 uM by LC-MS/MS analysis; assay type: ADME, microsome; in short: as §1
Rattus norvegicus = species: Rattus norvegicus; experiment: Displacement of [3H]-flunitrazepam from rat brain GABA-A receptor benzodiazepine site […] at 10 uM after 60 to 90 mins by scintillation counting; settings: tested as the 2H-labelled form
[4] = Solubility of the compound in 0.01M HCl at pH 2 after 2 hrs by LC-MS analysis; assay type: physicochemical; settings: buffer, pH 2, 2 h
In short: (§3)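 10 mg compound dissolved in 2 mL DMAC; 10 μL of this added to 2 mL DI water (pH 7, sonicated) or 2 mL 0.01 M aq HCl (pH 2), held 2 h at 37 °C. Filtered through 0.45 micron filter, then quantified by LC-MS in SIM mode against calibration curves of standards in DMAC (n = 5); n=3.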

[5] = molecular target: Delta-type opioid receptor (Homo sapiens) (UniProt P41143); experiment: Displacement of [3H]-DADLE from human recombinant DOR expressed in HEK293 cells at 10 uM after 60 to 90 mins by scintillation counting; assay type: cell-based; settings: tested as the 2H-labelled form
Delta-type opioid receptor (Homo sapiens), sequence (P41143 whole entry): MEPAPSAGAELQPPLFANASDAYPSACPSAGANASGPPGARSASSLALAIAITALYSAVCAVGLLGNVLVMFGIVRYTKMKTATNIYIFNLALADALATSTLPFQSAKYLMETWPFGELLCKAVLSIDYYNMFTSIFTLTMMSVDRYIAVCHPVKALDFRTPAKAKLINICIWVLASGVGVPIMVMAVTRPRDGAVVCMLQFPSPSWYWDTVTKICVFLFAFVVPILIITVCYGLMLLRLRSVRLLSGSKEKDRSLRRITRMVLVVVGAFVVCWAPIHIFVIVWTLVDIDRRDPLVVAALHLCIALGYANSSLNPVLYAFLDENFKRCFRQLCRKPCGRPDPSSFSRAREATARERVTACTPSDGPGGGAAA
In short: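 Primary single-concentration radioligand displacement screen run by the NIMH Psychoactive Drug Screening Program across a 46-target panel that includes hERG. The read-out is percent inhibition of specific radioligand binding. Any compound displacing more than 50% of radioligand went on to secondary binding assays to determine Ki.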

[6] = Metabolic stability in human liver microsomes assessed as parent compound remaining at 10 uM after 60 mins by LC-MS analysis; assay type: ADME, microsome; settings: read-out: Stability; in short: as §2
Mus musculus = experiment: Neurotoxicity in Swiss Webster mouse assessed as induction of motor impairment at 40 mg/kg administered via oral gavage measured after 10 to 60 mins by rotarod method; assay type: toxicity, organism-based; settings: in vivo
In short: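 Female mice were given a single oral gavage dose of 40 mg/kg, either in 50% PBS/40% propylene glycol/10% DMSO or, for poorly soluble compounds, in 2% polyethylene glycol plus 2.5% hydroxymethyl cellulose. Rotarod performance was tested 10, 30 and 60 min after dosing, with diazepam 5 mg/kg as positive control.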

[7] = Aqueous solubility of the compound in DI water at pH 7 after 2 hrs by LC-MS analysis; assay type: physicochemical; settings: buffer, pH 7, 2 h; in short: as §3
[8] = Drug level in human liver microsomes treated with 7-Bromo-2-(4-methoxy-d3-phenyl)-2,5-dihydro-3H-pyrazolo[4,3-c]quinolin-3-one after 60 mins by LC-MS analysis; assay type: ADME; settings: 1 h
[9] = Drug level in mouse liver microsomes treated with 7-Bromo-2-(4-methoxy-d3-phenyl)-2,5-dihydro-3H-pyrazolo[4,3-c]quinolin-3-one after 60 mins by LC-MS analysis; assay type: ADME; settings: 1 h
[10] = Cmax in Wistar rat brain at 10 mg/kg, ip administered as single dose measured at 5 to 720 mins post dose by HPLC-MS/MS analysis; assay type: ADME, organism-based; set-up: dose 10 mg/kg, route intraperitoneal
In short: (§4)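 Male Wistar rats (250-350 g) given a single 10 mg/kg i.p. dose of a 5 mg/ml suspension in 85% distilled water, 14% propylene glycol, 1% Tween 80. Three rats per time point (5, 20, 60, 180, 720 min). Blood and brain were collected after sacrifice. Drug was recovered by solid phase extraction and quantified by HPLC-MS/MS.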

Brain [11] = experiment: Fraction unbound in Wistar rat brain at 10 mg/kg, ip administered as single dose measured at 5 to 720 mins post dose by HPLC-MS/MS analysis; assay type: ADME, organism-based; settings: in vivo
In short: (§5)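 Free fraction in rat plasma and brain tissue was measured in vitro by rapid equilibrium dialysis. Exposure came from male Wistar rats (250-350 g) given a single 10 mg/kg IP dose, as a 5 mg/ml suspension in 85% water, 14% propylene glycol and 1% Tween 80. Three rats per time point (5–720 min); brain analysed by HPLC-MS/MS after solid-phase extraction.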

[12] = molecular target: Voltage-gated inwardly rectifying potassium channel KCNH2 (Homo sapiens, UniProt Q12809); experiment: Displacement of [3H]-dofetilide from human ERG expressed in HEK cell membranes at >10 uM after 60 to 90 mins by scintillation counting
Voltage-gated inwardly rectifying potassium channel KCNH2, sequence (Q12809 whole entry): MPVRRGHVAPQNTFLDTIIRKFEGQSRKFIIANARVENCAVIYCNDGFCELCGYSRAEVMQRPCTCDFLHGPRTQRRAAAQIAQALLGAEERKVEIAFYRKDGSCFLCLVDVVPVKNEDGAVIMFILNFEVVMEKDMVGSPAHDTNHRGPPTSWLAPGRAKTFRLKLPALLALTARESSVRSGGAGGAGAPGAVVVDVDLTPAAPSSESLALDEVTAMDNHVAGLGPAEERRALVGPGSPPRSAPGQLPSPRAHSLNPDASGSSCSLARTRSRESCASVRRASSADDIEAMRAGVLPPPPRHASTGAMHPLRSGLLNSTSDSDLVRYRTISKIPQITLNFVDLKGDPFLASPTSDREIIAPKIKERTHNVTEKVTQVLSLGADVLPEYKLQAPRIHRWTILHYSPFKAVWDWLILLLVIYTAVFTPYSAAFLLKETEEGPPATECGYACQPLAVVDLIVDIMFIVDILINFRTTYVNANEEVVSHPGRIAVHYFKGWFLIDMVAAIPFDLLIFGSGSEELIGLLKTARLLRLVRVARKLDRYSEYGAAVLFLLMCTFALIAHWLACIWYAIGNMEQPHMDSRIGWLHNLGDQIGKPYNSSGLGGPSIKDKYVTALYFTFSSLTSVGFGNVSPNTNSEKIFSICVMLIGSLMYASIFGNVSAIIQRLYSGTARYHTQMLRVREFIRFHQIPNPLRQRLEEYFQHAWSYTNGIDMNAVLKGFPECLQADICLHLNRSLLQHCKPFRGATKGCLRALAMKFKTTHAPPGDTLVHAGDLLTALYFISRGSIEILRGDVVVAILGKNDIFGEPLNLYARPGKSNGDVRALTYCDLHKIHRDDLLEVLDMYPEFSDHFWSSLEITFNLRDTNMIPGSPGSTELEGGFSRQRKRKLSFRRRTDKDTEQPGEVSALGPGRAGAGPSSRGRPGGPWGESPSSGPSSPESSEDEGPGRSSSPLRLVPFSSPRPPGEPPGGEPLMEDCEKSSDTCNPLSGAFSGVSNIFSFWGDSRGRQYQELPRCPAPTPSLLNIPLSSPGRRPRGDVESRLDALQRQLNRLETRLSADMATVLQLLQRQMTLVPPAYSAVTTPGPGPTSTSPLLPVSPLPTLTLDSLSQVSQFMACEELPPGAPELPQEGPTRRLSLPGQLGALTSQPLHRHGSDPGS

[13] = Terminal elimination half-life in Wistar rat brain at 10 mg/kg, ip administered as single dose by HPLC-MS/MS analysis; assay type: ADME, organism-based; settings: read-out: beta t1/2 (converted)
In short: (§6)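 Male Wistar rats (250–350 g) received a single i.p. dose of 10 mg/kg as a 5 mg/ml suspension in 85% water, 14% propylene glycol and 1% Tween 80. Three rats per time point were sacrificed at 5, 20, 60, 180 and 720 min for plasma and brain. Samples were cleaned up by solid-phase extraction and quantified by HPLC-MS/MS.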

[14] = AUC (0 to 12 hrs) in Wistar rat plasma at 10 mg/kg, ip administered as single dose by HPLC-MS/MS analysis; assay type: ADME, organism-based; set-up: time < 12 hr, dose 10 mg/kg, route intraperitoneal
Brain [15] = experiment: AUC (0 to 12 hrs) in Wistar rat brain at 10 mg/kg, ip administered as single dose by HPLC-MS/MS analysis; assay type: ADME, organism-based; set-up: dose 10 mg/kg, time < 12 hr, route intraperitoneal; settings: in vivo
[16] = Cmax in Wistar rat plasma at 10 mg/kg, ip administered as single dose measured at 5 to 720 mins post dose by HPLC-MS/MS analysis; assay type: ADME, organism-based; set-up: dose 10 mg/kg, route intraperitoneal; in short: as §4
[17] = Tmax in Wistar rat brain at 10 mg/kg, ip administered as single dose by HPLC-MS/MS analysis; assay type: ADME, organism-based; in short: as §6
HEK-293T = experiment: Cytotoxicity against HEK293T cells assessed as reduction in cell viability up to 400 uM after 48 hrs by CellTiter-Glo assay; assay type: cell-based; settings: human
In short: (§7)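 HEK293T and HepG2 cells grown in high-glucose DMEM with non-essential amino acids, 10 mM HEPES, penicillin/streptomycin and 10% heat-inactivated FBS. Cells were harvested with trypsin and plated; compound was pin-transferred 3 h later. Incubation was 48 h, then CellTiter-Glo luminescence was read. Controls were DMSO (negative) and a cytotoxic aminoketone (positive). Quadruplicates, three independent runs, normalized to controls, nonlinear regression.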

Brain [18] = experiment: Unbound AUC in Wistar rat brain at 10 mg/kg, ip administered as single dose measured at 5 to 720 mins post dose by HPLC-MS/MS analysis; assay type: ADME, organism-based; settings: in vivo; in short: as §5
HepG2 = experiment: Cytotoxicity against human HepG2 cells assessed as reduction in cell viability up to 400 uM after 48 hrs by CellTiter-Glo assay; assay type: cell-based; settings: hepg2, 48 h; in short: as §7
[19] = Tmax in Wistar rat plasma at 10 mg/kg, ip administered as single dose by HPLC-MS/MS analysis; assay type: ADME, organism-based; in short: as §6
[20] = Ratio of brain AUC (0 to t) to plasma AUC (0 to t), Kp of the compound in Wistar rat at 10 mg/kg, ip administered as single dose by HPLC-MS/MS analysis; assay type: ADME, organism-based
[21] = Terminal elimination half-life in Wistar rat plasma at 10 mg/kg, ip administered as single dose by HPLC-MS/MS analysis; assay type: ADME, organism-based; settings: read-out: beta t1/2 (converted); in short: as §6

Which results are given for `COc1ccc(-n2nc3c4cc(Cl)ccc4[nH]cc-3c2=O)cc1`?
t1/2 (Liver [1]): 1.9 h; remaining at 1 h, 10 µM [2]: 69.2%; t1/2 (Liver [3]): 2.3 h; inhibition (Rattus norvegicus): Active; solubility [4]: 8.5 µM (≈ 2.77 µg/mL); inhibition [5]: Active; remaining at 1 h, 10 µM [6]: 72.5%; Activity (Mus musculus): Non-Toxic; solubility [7]: 6.4 µM (≈ 2.08 µg/mL)

Which Drug metabolism [8] does the source give for `O=c1c2c[nH]c3cc(Br)ccc3c-2nn1-c1ccc(O)cc1` here?
Its Drug metabolism is “Metabolite_Detected”.

What about the Drug metabolism [9] of the same molecule?
Its Drug metabolism is “Metabolite_Detected”.

For `[2H]C([2H])([2H])Oc1ccc(-n2nc3c4ccc(OC([2H])([2H])[2H])cc4[nH]cc-3c2=O)cc1`, which Cmax [10] is on record?
The Cmax was 534 ng/g.

What about the remaining at 1 h, 10 µM [2] of the same molecule?
The remaining at 1 h, 10 µM was 93.1%.

And the Fu (Brain [11])?
The Fu was 0.105.

And the “inhibition (INH)” value [12]?
Its value is “Not Active”.

What about the half-life [13] of the same molecule?
Its half-life is 3.52 h.

And the AUC(0-t) at 12 h [14]?
Its AUC(0-t) at 12 h is 16700 ng·h/mL.

And the AUC (Brain [15])?
The AUC was 2747.67 ng·h/g.

What about the Cmax [16] of the same molecule?
The Cmax was 3410 ng/mL.

And the Tmax [17]?
Its Tmax is 0.78 h.

What about the remaining at 1 h, 10 µM [6] of the same molecule?
Its remaining at 1 h, 10 µM is 91.5%.

And the Activity (Mus musculus)?
The Activity was “Non-Toxic”.

And the Activity (HEK-293T)?
The Activity was “Non-Toxic”.

What about the fAUC (Brain [18]) of the same molecule?
The fAUC was 288.78 ng·h/g.

What about the Activity (HepG2) of the same molecule?
The Activity was “Non-Toxic”.

What about the Tmax [19] of the same molecule?
The Tmax was 0.55 h.

What about the Kp [20] of the same molecule?
The Kp was 0.17.

What about the half-life [21] of the same molecule?
Its half-life is 2.64 h.
